Assay results reported in ChEMBL document CHEMBL1150154, “Isolation of labradorins 1 and 2 from Pseudomonas syringae pv. coronafaciens” (2002).
In brackets after ≈: the same amount, converted by molar mass. Activity calls are given as the source filed them. No cut-off for these calls is given here.

How the values were obtained:
KM-20L2 = assay: Growth inhibition of human KM20L2 cells; format: functional
Summary of the method: (§1)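 Human cancer cell line panel: pancreas (BXPC-3), breast (MCF-7), CNS (SF-268), non-small-cell lung (NCI-H460), colon (KM20L2) and prostate (DU-145). Growth inhibition is reported as GI50 in µg/mL.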

BXPC-3 = assay: Growth inhibition of human BxPC3 cells; format: functional; summary of the method: as §1
MCF7 = assay: Growth inhibition of human MCF7 cells; format: functional; summary of the method: as §1
SF-268 = assay: Growth inhibition of human SF268 cells; format: functional; summary of the method: as §1
NCI-H460 = assay: Growth inhibition of human NCI-H460 cells; format: functional; summary of the method: as §1
DU-145 = assay: Growth inhibition of human DU145 cells; format: functional; summary of the method: as §1
Staphylococcus aureus = assay: Antimicrobial activity against Staphylococcus aureus up to 64 ug/mL by broth microdilution susceptibility assay; format: functional, organism-based
Streptococcus pneumoniae = assay: Antimicrobial activity against Streptococcus pneumoniae up to 64 ug/mL by broth microdilution susceptibility assay; format: functional, organism-based
Enterococcus faecalis = assay: Antimicrobial activity against Enterococcus faecalis up to 64 ug/mL by broth microdilution susceptibility assay; format: functional, organism-based
Micrococcus luteus = assay: Antimicrobial activity against Micrococcus luteus up to 64 ug/mL by broth microdilution susceptibility assay; format: functional, organism-based
Enterobacter cloacae = assay: Antimicrobial activity against Enterobacter cloacae up to 64 ug/mL by broth microdilution susceptibility assay; format: functional, organism-based
Escherichia coli = assay: Antimicrobial activity against Escherichia coli up to 64 ug/mL by broth microdilution susceptibility assay; format: functional, organism-based
[1] = test system: Stenotrophomonas maltophilia; assay: Antimicrobial activity against Stenotrophomonas maltophilia up to 64 ug/mL by broth microdilution susceptibility assay; format: functional, organism-based
Neisseria gonorrhoeae = assay: Antimicrobial activity against Neisseria gonorrhoeae up to 64 ug/mL by broth microdilution susceptibility assay; format: functional, organism-based
Cryptococcus neoformans = assay: Antimicrobial activity against Cryptococcus neoformans up to 64 ug/mL by broth microdilution susceptibility assay; format: functional, organism-based
Candida albicans = assay: Antimicrobial activity against Candida albicans up to 64 ug/mL by broth microdilution susceptibility assay; format: functional, organism-based

Structure (SMILES) | GI50 (KM-20L2) [µg/mL] | GI50 (BXPC-3) [µg/mL] | GI50 (MCF7) [µg/mL] | GI50 (SF-268) [µg/mL] | GI50 (NCI-H460) [µg/mL] | GI50 (DU-145) [µg/mL] | Activity (Staphylococcus aureus) | Activity (Streptococcus pneumoniae) | Activity (Enterococcus faecalis) | Activity (Micrococcus luteus) | Activity (Enterobacter cloacae) | Activity (Escherichia coli) | Activity [1] | Activity (Neisseria gonorrhoeae) | Activity (Cryptococcus neoformans) | Activity (Candida albicans)
CCCCCc1ncc(-c2c[nH]c3ccccc23)o1 [LABRADORIN 2] | 9.7 (≈ 38.1 µM) | 9.6 (≈ 37.7 µM) | 27.4 (≈ 108 µM) | 58.8 (≈ 231 µM) | 9.6 (≈ 37.7 µM) | 11.4 (≈ 44.8 µM) | inactive | inactive | inactive | inactive | inactive | inactive | inactive | inactive | inactive | inactive
CC(C)Cc1ncc(-c2c[nH]c3ccccc23)o1 [LABRADORIN 1] | 3.5 (≈ 14.6 µM) | 6.2 (≈ 25.8 µM) | 3.9 (≈ 16.2 µM) | 5.1 (≈ 21.2 µM) | 9.8 (≈ 40.8 µM) | 4 (≈ 16.6 µM) | inactive | inactive | inactive | inactive | inactive | inactive | inactive | inactive | inactive | inactive
